According to ChEMBL document CHEMBL4513216, “Probing the Open Global Health Chemical Diversity Library for Multistage-Active Starting Points for Next-Generation Antimalarials” (ACS Infect Dis, 2020):

Test: Toxicity liver stage against HepG2, at 10uM
Assay type: cell-based
Set-up: test concentration 10 uM, cell line HepG2-A16-CD81EGFP
Conditions: human, HepG2-A16-CD81EGFP cells; read-out: INHIBITION
How it was run: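 Uninfected HepG2-A16-CD81EGFP cells, 3 × 10^3 per well, 1536-well, plated on prespotted compound at 10 μM final, parasite-free screening media added to match infected plates; puromycin 10 μM positive, DMSO 0.5% negative; run in parallel with 48 h PbLuc assay at 37 °C, 5% CO2; viability by CellTiter-Glo luminescence, normalized to controls.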

Row | SMILES | cytotoxicity at 10 µM [%]
1 | Cc1nonc1OCCNC(=O)CCCc1ccc(Cl)cc1 | 7.49
2 | Cc1ccc(CN2CC[C@H]3[C@H]2CCN3S(C)(=O)=O)s1 | 2.38
3 | CC(C)OCc1ccccc1CNC(=O)C(C)S(=O)(=O)C(C)C (stereo unspecified) | -3.92
4 | CN1CCN(C(=O)Cc2cccc(F)c2)Cc2cccnc21 | -6.17
5 | CC(C)c1nn(C)c(Cl)c1CNC1CCOc2ccccc21 (stereo unspecified) | 53.2
6 | Cc1cc(S(=O)(=O)N2CCCc3ccccc32)sc1C(=O)O | -13.5
7 | CC(=O)Nc1nc(C(=O)N2CCCC2c2noc(C)n2)cs1 (stereo unspecified) | -9.55
8 | CC(=O)NCCOc1c(C)cccc1C | -2.33
9 | CCCC(CNc1cc(C(C)C)nc2ccnn12)N(C)C (stereo unspecified) | 5.6
10 | CCS(=O)(=O)N1CCc2cc(C(=O)NC)c(NCC(C)C)nc2CC1 | -149
11 | CC(=O)N1CCC2(CC1)[C@@H]1CN(Cc3cccnc3)C[C@@H]1C(=O)N2C | 4.73
12 | O=C(CN1CC(c2ccccc2)CC1=O)N1CCN(c2nccs2)CC1 (stereo unspecified) | -1.7
13 | CCC(CO)N(Cc1ccco1)C(=O)c1ccc(F)cc1Cl (stereo unspecified) | -0.247
14 | Cc1ccccc1C1CCN(CCn2cc(-c3cccc(O)c3)nn2)C1 (stereo unspecified) | 18.2
15 | Fc1cnc(N2CCCC3(CCN(c4ncccn4)C3)C2)nc1 (stereo unspecified) | -113
16 | CC(C)(C)NC(=O)[C@@H]1CNC[C@]12Cc1ccccc1C(=O)N2 | -0.42
17 | COc1ccc(OCCN(C)CCCn2cnc3c(N)ncnc32)cc1 | 1.12
18 | CCCn1c(C)cc(C(=O)CN2C(=O)c3ccccc3CS2(=O)=O)c1C | -1.94
19 | COc1cc(C)nc(N2CCN(C(=O)COC3CCCC3)CC2)n1 | -3.78
20 | O=C(N[C@@H]1CN(c2ncccn2)[C@@H]2CCCO[C@@H]21)c1cnccn1 | -4.8
21 | Cc1nn(C)c2cnn(CC(=O)NCCc3ccccc3)c12 | 13.4

Row | SMILES | cytotoxicity at 10 µM [%]
22 | CCOc1cc(C)nc(N2CCN(C(C)c3nc(C)no3)CC2)n1 (stereo unspecified) | -1.67
23 | CCS(=O)(=O)NCc1cc(Br)c(OC)c(OC)c1 | -6.83
24 | O=C(NS(=O)(=O)c1cnn(-c2ccccc2F)c1)c1ccoc1 | -5.2
25 | CO[C@H]1CCN(Cc2c(C)noc2C)[C@@H]2CN(Cc3cccnc3)C[C@H]12 | 5.55
26 | COc1ccc2nnc(CCCC(=O)NCCC3=CCCCC3)n2n1 | 2.73
27 | CC(C)(C)n1ncc2c(=O)n(CC(=O)NCCc3ccccc3)cnc21 | -11.3
28 | CC(C)Cc1cc(C(=O)NC(C)C)[nH]n1 | 5.67
29 | Cc1cccc(CN2CCC3(CCN(c4ncccn4)C3)C2=O)c1 (stereo unspecified) | 1.44
30 | Cn1cncc1CN1CCC(O)(Cn2nc(-c3cccs3)oc2=O)CC1 | -5.46
31 | CCC(CC)C(=O)c1c[nH]c(C(=O)N2CCN(c3ccccc3)CC2)c1 | 14.7
32 | Cn1ccnc1CN1CCC2(COCCN(Cc3ccsc3)C2)C1 (stereo unspecified) | -9.81
33 | COc1ccc(CN(C(=O)C2CCCO2)c2ccncc2)cc1 (stereo unspecified) | 1.86
34 | O=C(Cn1cc(C(=O)O)cn1)Nc1c(Cl)cccc1Cl | 1.57
35 | Cc1nc(O)cc(C2CCN(C(=O)CN(C)c3ccccc3)CC2)n1 | 8.92
36 | Cc1noc(C)c1-c1nc(C2CCCN(C(=O)CCN)C2)ccc1CO (stereo unspecified) | -2.53
37 | Cc1ccncc1NS(=O)(=O)c1ccc(Cl)s1 | 0.405
38 | COc1ccccc1N1CCN(C(=O)NC(C)c2nncn2C)CC1 (stereo unspecified) | -4.23
39 | COCCCNC(=O)Nc1ccc(-n2cncn2)c(C(F)(F)F)c1 | -6.98
40 | Cn1c(=O)c2cc(C(=O)NCCOCC(F)(F)F)ccc2n(C)c1=O | -13.9
41 | COCC(=O)N1CCC(c2cncc(-c3cccc(F)c3)n2)CC1 | -11.3
42 | CCNC(=O)[C@@H]1C[C@@H](NC(=O)c2ccc(C)s2)CN1Cc1ccccn1 | -3.73

Row | SMILES | cytotoxicity at 10 µM [%]
43 | O=C(NCCc1nccs1)c1n[nH]c2c1CCC2 | 3.89
44 | CCCN1CCC(c2nc3ccc(NCc4ccccc4)cn3n2)CC1 | -125
45 | COc1ccc(CC(=O)NC2CCc3nc(C)cn3C2)cc1 (stereo unspecified) | 9.55
46 | Cc1cnn(CC2CN(Cc3nc4ccccc4c(=O)[nH]3)CCO2)c1 (stereo unspecified) | -7.62
47 | COc1ccc(N(CCC(N)=O)C(=O)CSc2ccc(F)c(F)c2)cc1 | 4.13
48 | CC(Cc1ccccc1Cl)NC(=O)Nc1cnn(CC(N)=O)c1 (stereo unspecified) | -4.23
49 | COc1c(CNCCC(=O)Nc2cccc(C)n2)c(C(C)C)nn1C | -1.17
50 | C=C(C)CN(CC)C(=O)c1cc(F)ccc1N1CCN(C)CC1 | -1.18
51 | COc1ccc2c(c1)OCC(C(=O)NCc1nc3c(s1)CCCC3)C2 (stereo unspecified) | -4.29
52 | COc1cccc(CC(=O)N2CCN(c3cccc(C)c3)C(C)C2)c1 (stereo unspecified) | 8.63
53 | C[C@@H]1CN(Cc2cccc(F)c2)C[C@]12CCN(Cc1cccnc1)C2=O | -2.6
54 | CNC(=O)CN(C)c1nc(-c2ccc(C(N)=O)cc2)nc2c1CCNC2 | 3.62
55 | CC(=O)N1CCCC1c1cc(N2CCN(C3CCCC3)CC2)cc(C)n1 (stereo unspecified) | 1.18
56 | CC(C(=O)Nc1ccccc1F)S(C)(=O)=O (stereo unspecified) | -5.27
57 | Cc1cc(C)n(CC2CCCN2C(=O)CCCNc2ncccn2)n1 (stereo unspecified) | -19
58 | Cc1cc(C)n(CC2CCCN2C(=O)Cc2csc(C)n2)n1 (stereo unspecified) | 9.3
59 | Cc1cnn(CC2CCCN2CCCc2nc3ccccc3o2)c1 (stereo unspecified) | -6.19
60 | CN1C(=O)CCC12CCN(c1ccc(C#N)cn1)CC2 | -109
61 | C[C@]1(O)CCN(Cc2c[nH]cn2)C[C@@H]1Oc1cccc(F)c1 | -5.72
62 | CCS(=O)(=O)c1ccc2oc([C@H]3CCN(Cc4ccncc4)C3)nc2c1 | 23.7
63 | O=C(CCc1ccccc1F)N1CCCC(OCc2cccnc2)C1 (stereo unspecified) | -5.44

Row | SMILES | cytotoxicity at 10 µM [%]
64 | Cc1nn(C)c2ncnc(N3CCCC(C)(O)C3)c12 (stereo unspecified) | 0.541
65 | O=S(=O)(c1ccc(F)cc1)N1CCCC1c1cc[nH]n1 (stereo unspecified) | -5.94
66 | CCS(=O)(=O)NCC(=O)Nc1cc(CC(C)(C)C)n[nH]1 | 5.01
67 | CCOCCCNCc1cc(O)c2cc(C)ccc2n1 | -11.1
68 | CC(O)CN1CCC(CNCc2ccc(OC(F)(F)F)cc2)CC1 (stereo unspecified) | -13.6
69 | CSc1ncc(CNC(C)c2cnn(-c3ccccc3)c2C)cn1 (stereo unspecified) | -3.63
70 | CN(C)c1ncc(-c2cc(C(=O)NCCO)n(CC3CC3)c2)cn1 | -3.53
71 | COCCC(=O)Nc1ccnc(Oc2ccccc2)c1 | 7.85
72 | Cc1nc(C2CCCN2C(=O)Cc2cccc(F)c2)nc(O)c1C (stereo unspecified) | -26.9
73 | Oc1cc(C2CCCCN2C2CCCC2)nc(-c2cccnc2)n1 (stereo unspecified) | 11.2
74 | COc1ccccc1C1(C(=O)N2CCN(CC(C)O)CC2)CC1 (stereo unspecified) | -3.51
75 | CCNC(=O)[C@@H]1C[C@@H](NC(=O)c2ccc(C)cc2O)CN1CCCSC | -125
76 | Cn1ccc2ccnc(CC3CN(C(=O)C4CCC(F)(F)CC4)C3)c21 | -2.78
77 | O=C(NC1CC1)[C@@H]1C[C@@H]2CCN(Cc3ccoc3)C[C@@H]2O1 | -103
78 | Fc1ccccc1CC1CCN(Cc2cscn2)CC1 | -5.71
79 | c1ncc2c(n1)CN(Cc1nc(-c3ccsc3)no1)CC2 | -4.77
80 | COc1cccc(C2CC(=O)Nc3nc(N4CCOCC4)sc32)c1OC (stereo unspecified) | -3.26
81 | Cc1cccc(Cn2nc(C3CCNCC3)n(-c3ccccc3)c2=O)c1 | -4.68
